pEC50: −log10 of the molar value. Active and inactive are the calls of the source. The rule behind the calls is not given here.
Assays:
[1] = system: Human immunodeficiency virus 1; assay: Antiviral activity against single-round HIV1 NLX.Lux-R harboring inactivating mutations in env, vpr and carries firefly luciferase gene in place of nef infected in human HeLa-T4 cells assessed as luciferase activity after 48 hrs […]; format: functional, organism-based; conditions: Human immunodeficiency virus 1, HeLaT4, 48 h
Outline: (§1)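 HeLa-T4 cells infected in duplicate for 2 h with 105 RT-cpm VSV-G-pseudotyped HIV-Luc (MOI ~0.01) with serial drug dilutions, washed and re-fed with the same drug. Luciferase normalized to total protein at 48 h, minus matched integrase-mutant N/N-Luc background. EC50/EC95 by GROWTH fit, ≥3 experiments; CC50 by WST-1 on HeLa-T4; SI = CC50/EC50.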

[2] = system: Human immunodeficiency virus 1; assay: Antiviral activity against single-round HIV1 NLX.Lux-R harboring inactivating mutations in env, vpr and carries firefly luciferase gene in place of nef infected in human HeLa-T4 cells assessed as inhibition of 2 mins magnetic nanopartials-medated infectivity after 48 hrs luciferase assay; format: functional, organism-based; conditions: for pEC50: Human immunodeficiency virus 1, HeLaT4
Outline: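 HeLa-T4 cells infected with virus dialysed against HS buffer (pH 7.3, 24 h, 4°C), plus 1.5% FBS, preincubated 5 min with 0.5 mg/ml magnetite nanoparticles. Added at 1:13 (vol/vol) final, 2 min under ~1 T, washed three or four times. Incubated at 37°C; luciferase read at 48 h.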

[3] = Selectivity index, ratio of CC50 for human HeLa-T4 cells to EC50 for single-round HIV1 NLX.Lux-R harboring inactivating mutations in env, vpr and carries firefly luciferase gene in place of nef; format: toxicity, cell-based; conditions: read-out: Ratio CC50/EC50; outline: as §1
[4] = Cytotoxicity against human HeLaT4 cells by WST-1 assay; format: cell-based
Outline: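 HeLa-T4 cells grown in DMEM with 10% FBS, 100 IU/ml penicillin and 100 μg/ml streptomycin; drug cytotoxicity measured by WST-1 read-out, with drugs tested up to 100 μM; 50% cytotoxic concentration (CC50) reported.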

[5] = system: Human immunodeficiency virus 1; assay: Ratio of EC50 for HIV1 NL4-3.Luc assessed as infectivity using human MDM pretreated for 24 hrs followed by exposed to virus after compound washout to standard EC50 for HIV1 NL4-3.Luc; format: functional
[6] = system: Human immunodeficiency virus 1; assay: Ratio of EC50 for HIV1 NL4-3.Luc assessed as infectivity using human PBMC pretreated for 24 hrs followed by exposed to virus after compound washout to standard EC50 for HIV1 NL4-3.Luc; format: functional
[7] = system: Human immunodeficiency virus 1; assay: Antiviral activity against HIV1 NL4-3.Luc in human PBMC assessed as infectivity treated for 24 hrs by luciferase assay; format: functional, organism-based; conditions: Human immunodeficiency virus 1, 24 h
[8] = system: Human immunodeficiency virus 1; assay: Antiviral activity against HIV1 NL4-3.Luc assessed as infectivity using human MDM pretreated for 24 hrs followed by exposed to virus after compound washout measured after 2 to 3 days by luciferase assay; format: functional, organism-based
[9] = system: Human immunodeficiency virus 1; assay: Antiviral activity against single-round HIV1 NLX.Lux-R harboring inactivating mutations in env, vpr and carries firefly luciferase gene in place of nef infected in human HeLa-T4 cells assessed as time required to 50% inhibition of infection at 100 times EC95 by time-of-addition assay; format: functional
Outline: (§2)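 Time-of-addition: drug at 10× or 100× EC95 added to HIV-Luc-infected HeLa-T4 cultures at set times after infection. Lysis at 48 h; luciferase as percent of no-drug cells. The time giving 50% inhibition versus the no-drug control was read from the curves.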

[10] = system: Human immunodeficiency virus 1; assay: Antiviral activity against single-round HIV1 NLX.Lux-R harboring inactivating mutations in env, vpr and carries firefly luciferase gene in place of nef assessed as level of 2 mins magnetic nanopartials-medated infection in human HeLaT4 cells treated for 1 measured after of 3 times compound washout and rewashed 48 hrs post infection by time-of-addition pulse assay; format: functional
Outline: (§3)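 Pulse time-of-addition: dialysed virus preincubated with magnetite nanoparticles, added to HeLa-T4 cells, 2 min under ~1 T magnetic field, then washed. At set times after infection, cells pulsed 1 h with 100× EC95 drug, washed three times and cultured drug-free. Lysis at 48 h postinfection; luciferase given as percent of no-drug control.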

[11] = system: Human immunodeficiency virus 1; assay: Antiviral activity against single-round HIV1 NLX.Lux-R harboring inactivating mutations in env, vpr and carries firefly luciferase gene in place of nef assessed as suppression of 2 mins magnetic nanopartials-medated residual infection in human HeLaT4 cells treated at 100 time EC95 for 1 measured after 11 hrs of 3 times compound washout and rewashed 48 hrs post infection by time-of-addition pulse assay relative to untreated control; format: functional; outline: as §3
[12] = system: Human immunodeficiency virus 1; assay: Ratio of EC50 for single-round HIV1 NLX.Lux-R harboring inactivating mutations in env, vpr and carries firefly luciferase gene in place of nef assessed as level of infection using human HeLaT4 cells pretreated for 24 hrs followed by exposed to virus immediately after 3 times compound washout to standard EC50 for HIV1 NLX.Lux-R; format: functional
Outline: (§4)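 HeLa-T4 cells pretreated 24 h with 100× EC95 drug, washed three times, then infected with VSV-G-pseudotyped HIV-Luc at 0, 2, 4, 8 or 12 h after washing. Virus removed by three washes at 2 h; lysis at 48 h. Luciferase normalized to protein, percent of no-drug control, Student's t test. Washout EC50 from immediate infection; ratio to standard EC50; ≥3 experiments in duplicate.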

[13] = system: Human immunodeficiency virus 1; assay: Antiviral activity against single-round HIV1 NLX.Lux-R harboring inactivating mutations in env, vpr and carries firefly luciferase gene in place of nef infected in human HeLa-T4 cells assessed as time required to cause 50% loss in compound potency at 10 times EC95 by time-of-addition assay; format: functional; outline: as §2
[14] = system: Human immunodeficiency virus 1; assay: Antiviral activity against single-round HIV1 NLX.Lux-R harboring inactivating mutations in env, vpr and carries firefly luciferase gene in place of nef assessed as level of infection using human HeLaT4 cells pretreated at 100 time EC95 for 24 hrs followed by exposed to virus after 12 hrs of 3 times compound washout relative to untreated control cells; format: functional, organism-based; outline: as §4
[15] = system: Human immunodeficiency virus 1; assay: Antiviral activity against HIV1 NL4-3.Luc in human MDM assessed as infectivity treated for 24 hrs by luciferase assay; format: functional, organism-based; conditions: Human immunodeficiency virus 1, 24 h
[16] = system: Human immunodeficiency virus 1; assay: Antiviral activity against single-round HIV1 NLX.Lux-R harboring inactivating mutations in env, vpr and carries firefly luciferase gene in place of nef infected in human HeLa-T4 cells assessed as time required to 50% inhibition of infection at 10 times EC95 by time-of-addition assay; format: functional; outline: as §2
[17] = system: Human immunodeficiency virus 1; assay: Antiviral activity against single-round HIV1 NLX.Lux-R harboring inactivating mutations in env, vpr and carries firefly luciferase gene in place of nef assessed as level of infection using human HeLaT4 cells pretreated for 24 hrs followed by exposed to virus immediately after 3 times compound washout; format: functional, organism-based; conditions: Human immunodeficiency virus 1, HeLaT4; outline: as §4
[18] = system: Human immunodeficiency virus 1; assay: Antiviral activity against HIV1 NL4-3.Luc assessed as infectivity using human PBMC pretreated for 24 hrs followed by exposed to virus after compound washout measured after 2 to 3 days by luciferase assay; format: functional, organism-based
[19] = Drug uptake in human HeLaT4 cells assessed as compound persist measured after 3 times washout at 100 time EC95 for HIV1 for 24 hrs; format: ADME, cell-based; conditions: helat4, 24 h; outline: as §4
[20] = system: Human immunodeficiency virus 1; assay: Antiviral activity against single-round HIV1 NLX.Lux-R harboring inactivating mutations in env, vpr and carries firefly luciferase gene in place of nef assessed as level of infection using human HeLaT4 cells pretreated at 100 time EC95 for 24 hrs followed by exposed to virus immediately after 3 times compound washout relative to untreated control cells; format: functional; outline: as §4
[21] = system: Human immunodeficiency virus 1; assay: Antiviral activity against single-round HIV1 NLX.Lux-R harboring inactivating mutations in env, vpr and carries firefly luciferase gene in place of nef assessed as level of infection using human HeLaT4 cells pretreated at 100 time EC95 for 24 hrs followed by exposed to virus after 2 to 4 hrs of 3 times compound washout relative to untreated control cells; format: functional; outline: as §4
[22] = system: Human immunodeficiency virus 1; assay: Antiviral activity against single-round HIV1 NLX.Lux-R harboring inactivating mutations in env, vpr and carries firefly luciferase gene in place of nef assessed as level of infection using human HeLaT4 cells pretreated at 100 time EC95 for 24 hrs followed by exposed to virus after 8 hrs of 3 times compound washout relative to untreated control cells; format: functional, organism-based; outline: as §4
[23] = system: Human immunodeficiency virus 1; assay: Antiviral activity against single-round HIV1 NLX.Lux-R harboring inactivating mutations in env, vpr and carries firefly luciferase gene in place of nef assessed as level of 2 mins magnetic nanopartials-medated residual infection in human HeLaT4 cells treated at 100 time EC95 for 1 measured after 3 hrs of 3 times compound washout and rewashed 48 hrs post infection by time-of-addition pulse assay; format: functional; outline: as §3
[24] = system: Human immunodeficiency virus 1; assay: Antiviral activity against single-round HIV1 NLX.Lux-R harboring inactivating mutations in env, vpr and carries firefly luciferase gene in place of nef assessed as level of 2 mins magnetic nanopartials-medated infection in human HeLaT4 cells treated at 100 time EC95 for 1 measured after 3 hrs of 3 times compound washout and rewashed 48 hrs post infection by time-of-addition pulse assay relative to untreated control at 4 hr time point; format: functional; outline: as §3

Compound: O=C1Nc2ccc(Cl)cc2[C@@](C#CC2CC2)(C(F)(F)F)O1 [EFAVIRENZ]
- pEC50 [1]: 8.96
- EC95 [1]: 0.008 µM
- Activity [2]: Dose-dependent effect
- pEC50 [2]: 6.00
- selectivity ratio [3]: 31800
- CC50 [4]: 35 µM

Compound: COc1cc2c(cc1Cc1cccc(Cl)c1F)c(=O)c(C(=O)O)cn2[C@H](CO)C(C)C [ELVITEGRAVIR]
- Ratio EC50 [5]: 50
- Ratio EC50 [6]: 120
- pEC50 [1]: 8.54
- EC95 [1]: 0.037 µM
- pEC50 [7]: 9.52
- EC95 [7]: 0.0074 µM
- pEC50 [8]: 7.60
- Time [9]: 11.3 h
- EC98.6 [10]: 75 nM
- Activity [2]: Dose-dependent effect
- pEC50 [2]: 5.47
- selectivity ratio [3]: 11700
- fold change (FC) [11]: 2
- Ratio EC50 [12]: 20.7
- Time [13]: 11.1 h
- Activity [14]: Active
- pEC50 [15]: 9.30
- EC95 [15]: 0.0082 µM
- CC50 [4]: 34 µM
- Time [16]: 10.1 h
- pEC50 [17]: 7.22
- pEC50 [18]: 7.44

Compound: CC(C)OC(=O)OCOP(=O)(CO[C@H](C)Cn1cnc2c(N)ncnc21)OCOC(=O)OC(C)C.O=C(O)/C=C/C(=O)O [TENOFOVIR DISOPROXIL FUMARATE]
- Ratio EC50 [5]: 1.2
- Ratio EC50 [6]: 1.2
- pEC50 [1]: 8.54
- EC95 [1]: 0.037 µM
- pEC50 [7]: 7.34
- EC95 [7]: 0.72 µM
- pEC50 [8]: 7.47
- EC99.6 [10]: 0.95 µM
- selectivity ratio [3]: 11700
- Ratio EC50 [12]: 4
- Activity [14]: Active
- pEC50 [15]: 7.55
- EC95 [15]: 0.52 µM
- Drug uptake [19]: Active
- CC50 [4]: 34 µM
- pEC50 [17]: 6.92
- pEC50 [18]: 7.26

Compound: Cc1cn([C@H]2C[C@H](N=[N+]=[N-])[C@@H](CO)O2)c(=O)[nH]c1=O [ZIDOVUDINE]
- pEC50 [1]: 8.08
- EC95 [1]: 0.09 µM
- selectivity ratio [3]: > 11900
- Ratio EC50 [12]: 59.7
- Activity [20]: 18%
- Time [13]: 4.8 h
- Drug uptake [19]: Active
- Activity [21]: 40%
- CC50 [4]: > 100 µM
- pEC50 [17]: 5.34
- Activity [22]: inactive

Compound: Cc1nnc(C(=O)NC(C)(C)c2nc(C(=O)NCc3ccc(F)cc3)c(O)c(=O)n2C)o1 [RALTEGRAVIR]
- Ratio EC50 [5]: 1140
- Ratio EC50 [6]: 1375
- pEC50 [1]: 7.11
- EC95 [1]: 0.81 µM
- pEC50 [7]: 8.62
- EC95 [7]: 0.048 µM
- pEC50 [8]: 5.31
- Time [9]: 12.7 h
- EC91 ([10]; Human immunodeficiency virus 1, HeLaT4): 0.073 µM
- Activity [23]: 9%
- selectivity ratio [3]: > 1300
- fold change (FC) [11]: 2
- Ratio EC50 [12]: 547.6
- Activity [20]: 19%
- Time [13]: 10.2 h
- pEC50 [15]: 8.37
- EC95 [15]: 0.08 µM
- Activity [21]: 50%
- CC50 [4]: > 100 µM
- Time [16]: 10.5 h
- pEC50 [17]: 5.34
- pEC50 [18]: 5.48

Compound: Cc1ccnc2c1NC(=O)c1cccnc1N2C1CC1 [NEVIRAPINE]
- Activity [24]: 23%
- Ratio EC50 [5]: >3703
- Ratio EC50 [6]: >2439
- pEC50 [1]: 7.14
- EC95 [1]: 0.68 µM
- pEC50 [7]: 7.39
- EC95 [7]: 0.69 µM
- pEC50 [8]: < 4.00
- selectivity ratio [3]: > 1370
- Ratio EC50 [12]: >1370
- Activity [20]: inactive
- Time [13]: 7.2 h
- pEC50 [15]: 7.57
- EC95 [15]: 0.64 µM
- Drug uptake [19]: Not Active
- CC50 [4]: > 100 µM
- pEC50 [17]: < 4.00
- pEC50 [18]: < 4.00
